Data: publication PMC8929370 (Pharmacology Research & Perspectives, 2022)

Key:
[1] = target: human CB1 (hCB1) receptor (Homo sapiens, UniProt P21554); type: binding; conditions: for Rank order (affinity): rank of pKi among EG-018 and 13 analogues
human CB1 [2] = target: T1, human CB1 (Homo sapiens, UniProt P21554); test: [35S]GTPγS binding in P2 membranes of HEK293 cells expressing hCB1; type: biochemical; conditions: for Rank order efficacy: [35S]-GTPγS efficacy ranking; for Emax: read-out: E MAX (±SEM), %
human CB1 [3] = target: T1, human CB1; test: Inhibition of FSK-stimulated cAMP; type: cell-based; conditions: for Emax: HEK293, read-out: E MAX (±SEM), %; for Rank order efficacy: cAMP inhibition efficacy ranking
human CB1 [4] = target: T1, human CB1; test: Phospho-ERK AlphaLISA assay in 3HA-hCB1 HEK cells; type: cell-based; conditions: 10 µM alone
Summary of the method: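 3HA-hCB1 HEK cells were plated at 2.5e4/well on poly-D-lysine-coated plates and serum-starved overnight after ~24 h in serum-free high-glucose DMEM with 1 mg/ml BSA. Drugs were made at 2x, prewarmed and dispensed in a 37°C waterbath, staggered so all stimulations ended together. The time course used 31.6 µM. Cells were lysed on ice and pERK read by AlphaLISA SureFire Ultra, in technical duplicate or quadruplicate.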

T1 sequence (P21554 whole entry): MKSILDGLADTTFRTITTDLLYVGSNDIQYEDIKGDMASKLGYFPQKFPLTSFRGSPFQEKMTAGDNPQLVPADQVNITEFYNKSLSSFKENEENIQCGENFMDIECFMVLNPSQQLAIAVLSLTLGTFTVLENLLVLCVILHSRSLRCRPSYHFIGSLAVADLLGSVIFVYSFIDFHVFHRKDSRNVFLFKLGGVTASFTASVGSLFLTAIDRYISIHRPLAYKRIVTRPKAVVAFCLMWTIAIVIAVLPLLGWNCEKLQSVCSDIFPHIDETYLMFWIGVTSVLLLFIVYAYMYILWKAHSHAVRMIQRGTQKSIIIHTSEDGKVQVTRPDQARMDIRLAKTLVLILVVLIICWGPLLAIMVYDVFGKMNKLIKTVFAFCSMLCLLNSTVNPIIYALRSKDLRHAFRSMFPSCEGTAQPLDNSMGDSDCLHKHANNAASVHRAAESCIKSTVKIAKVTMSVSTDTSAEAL
Sequence of human CB1 (hCB1) receptor (P21554 whole entry): as above

Structure (SMILES)	Ki [1] [µM]	Rank order (affinity) [1]	EC50 (human CB1 [2]) [µM]	Rank order efficacy (human CB1 [2])	Emax (human CB1 [2]) [%]	EC50 (human CB1 [3]) [µM]	Emax (human CB1 [3]) [%]	Rank order efficacy (human CB1 [3])	right-shift in the potency of the CP55940 response (cAMP) (human CB1 [3]; 10 µM antagonist, E MAX not reduced)	agonist response in pERK by compound alone (human CB1 [4])	inverse agonism in cAMP assay (human CB1 [3]; concentration-response, compared to SR141716A)
O=C(c1ccc2c(c1)c1ccccc1n2CCCCCO)c1cccc2ccccc12 [Compound 045]	0.166	9	0.257	12	81.9	0.148	34.9	9			
Cc1ccc(C(=O)c2ccc3c(c2)c2ccccc2n3CCN2CCOCC2)c2ccccc12 [Compound 141, (9-(2-(Morpholin-4-yl)ethyl)-9H-carbazol-3-yl)(4-methylnaphthalen-1-yl)methanone]	0.148	8	0.355	8	106	0.0832	38.7	7			
O=C(c1ccc2c(c1)c1ccccc1n2CCN1CCOCC1)c1cc2ccccc2[nH]1 [Compound 142, (9-(2-(Morpholin-4-yl)ethyl)-9H-carbazol-3-yl)(1H-indol-2-yl)methanone]		14	6.17	6	123	1.2	31.5	13			
O=C(c1ccc2c(c1)c1ccccc1n2CCN1CCOCC1)c1cc2ccccc2o1 [Compound 146, 1-Benzofuran-2-yl(9-(2-(morpholin-4-yl)ethyl)-9H-carbazol-3-yl)methanone]	0.295	11				0.355	38.5	8			
O=C(c1ccc2c(c1)c1ccccc1n2CCN1CCOCC1)c1ccnc2ccccc12 [Compound 157, (9-(2-(Morpholin-4-yl)ethyl)-9H-carbazol-3-yl)(quinoline-4-yl)methanone]	0.589	13	0.257	10	88.2	0.0912	13.1	14	approximately 1 log unit	not driving an agonist response in pERK	
O=C(NN1CCCCC1)c1nn(-c2ccc(Cl)cc2Cl)c2c1CCCc1cc(Cl)ccc1-2 [NESS‐0327, reference compound]											approximately equivalent inverse agonism to SR141716A
